Test results taken from paper PMC5704914 (Biochemistry, 2017).

Tested on: α11.2 AAs 1506-1871
Test: Yeast two-hybrid interaction of α-actinin-1 fragments with α11.2 C-terminus
Format: binding, rabbit
Conditions: α-actinin-1 prey in pGADT7; X-α-Gal
Summary of the method: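 Bait plasmids (α11.2 C-terminal fragments) and α-actinin-1 full-length or fragment prey (Gal4 activation domain, pGADT7) were co-transformed into Y2H Gold yeast. Co-transformants were selected on Leu−/Trp− plates with X-α-Gal, then colonies were replated onto Leu/Trp/His/Ade quadruple-dropout plates plus X-α-Gal to score interaction.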

B1: SR234EF: C-terminal four EF hands preceded by three spectrin repeats of α-actinin-1 (AAs 391-892) (protein)
chain: RLDHLAEKFRQKASIHEAWTDGKEAMLRQKDYETATLSEIKALLKKHEAFESDLAAHQDRVEQIAAIAQELNELDYYDSPSVNARCQKICDQWDNLGALTQKRREALERTEKLLETIDQLYLEYAKRAAPFNNWMEGAMEDLQDTFIVHTIEEIQGLTTAHEQFKATLPDADKERLAILGIHNEVSKIVQTYHVNMAGTNPYTTITPQEINGKWDHVRQLVPRRDQALTEEHARQQHNERLRKQFGAQANVIGPWIQTKMEEIGRISIEMHGTLEDQLSHLRQYEKSIVNYKPKIDQLEGDHQLIQEALIFDNKHTNYTMEHIRVGWEQLLTTIARTINEVENQILTRDAKGISQEQMNEFRASFNHFDRDHSGTLGPEEFKACLISLGYDIGNDPQGEAEFARIMSIVDPNRLGVVTFQAFIDFMSRETADTDTADQVMASFKILAGDKNYITMDELRRELPPDQAEYCIARMAPYTGPDSVPGALDYMSFSTALYGESDL
modifications: left off: Gal4 activation domain, end not stated, kept
  interaction of α-actinin-1 polypeptide with α11.2 AAs 1506-1871 (Y2H): consistently strong interaction readouts
